Holding throughout (type): functional, cell-based
One test deals with A549. Nature of the test: In vitro cytotoxicity against the A-549 (human lung carcinoma) neoplastic cell line.
In another test the test system is P388. Nature of the test: In vitro cytotoxicity against the P-388 (from DBA/2 mouse) neoplastic cell line. Put shortly:
(§1)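 In vitro assay adapted from Bergeron's method. P-388 was grown as a suspension culture of a mouse lymphoid neoplasm. A-549, HT-29 and MEL-28 were grown as monolayer cultures. Dose–response curves were constructed, and IC50 values (nM) were calculated from them.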

The subject of another test is HT-29. As to the kind of experiment: In vitro cytotoxicity against the HT-29 (human colon carcinoma) neoplastic cell line. A digest of the protocol:
as §1

A further test concerns SK-MEL-28. Nature of the test: In vitro cytotoxicity against MEL-28 (human malign melanoma) neoplastic cell line. A digest of the protocol: as §1

Molecules are shown by their SMILES.

With `COc1cc([C@@H]2c3cc4c(cc3[C@H](O)[C@H]3COC(=O)[C@H]23)OCO4)cc(OC)c1OC` [PODOFILOX], the 50% inhibitory concentration (IC50) in the test with A549 (Homo sapiens, A549) was 2900 nM; in the test with P388 (Mus musculus, P388) it was 2900 nM; in the test on HT-29 (Homo sapiens, HT-29) it was 2900 nM.

In the case of `COc1cc([C@@H]2c3cc4c(cc3[C@H](O)[C@H]3COC(=O)[C@@H]23)OCO4)cc(OC)c1OC` [AXL-1717], the IC50 with A549 (Homo sapiens, A549) worked out at 60 nM; in the test with P388 (Mus musculus, P388) it was 60 nM; with HT-29 (Homo sapiens, HT-29), 60 nM.

`COc1cc([C@@H]2c3cc4c(cc3[C@H](OC(=O)c3ccccc3)[C@H]3COC(=O)[C@H]23)OCO4)cc(OC)c1OC`: the IC50 in the test with SK-MEL-28 (Homo sapiens, SK-MEL-28) turned out to be 1930 nM; in the test on A549 (Homo sapiens, A549), 1930 nM; in the test on P388 (Mus musculus, P388), 1930 nM; with HT-29 (Homo sapiens, HT-29), 1930 nM.

Regarding `C=CC(=O)O[C@@H]1c2cc3c(cc2[C@@H](c2cc(OC)c(OC)c(OC)c2)[C@@H]2C(=O)OC[C@@H]21)OCO3`, the IC50 in the test with SK-MEL-28 (Homo sapiens, SK-MEL-28) amounted to 21 nM; in the test with A549 (Homo sapiens, A549), 21 nM; in the test with P388 (Mus musculus, P388), 21 nM; with HT-29 (Homo sapiens, HT-29) it was 21 nM.

As for `COc1cc([C@@H]2c3cc4c(cc3[C@H](OC(=O)Cc3ccccc3)[C@H]3COC(=O)[C@H]23)OCO4)cc(OC)c1OC`, the IC50 turned out to be 188 nM in the test with SK-MEL-28 (Homo sapiens, SK-MEL-28); 188 nM in the test with A549 (Homo sapiens, A549); 188 nM in the test with P388 (Mus musculus, P388); 188 nM in the test on HT-29 (Homo sapiens, HT-29).

Turning to `COc1cc([C@@H]2c3cc4c(cc3[C@@H](O)[C@H]3COC(=O)[C@H]23)OCO4)cc(OC)c1OC` [EPIPODOPHYLLOTOXIN], the IC50 with A549 (Homo sapiens, A549) is 6000 nM; in the test on P388 (Mus musculus, P388), 6000 nM; with HT-29 (Homo sapiens, HT-29), 6000 nM.

Turning to `COc1cc([C@@H]2c3cc4c(cc3[C@@H](OC(=O)CC3CC5CCC3C5)[C@H]3COC(=O)[C@H]23)OCO4)cc(OC)c1OC` (some centres undefined), the IC50 with SK-MEL-28 (Homo sapiens, SK-MEL-28) came to 454 nM; with A549 (Homo sapiens, A549), 454 nM; with P388 (Mus musculus, P388), 454 nM; with HT-29 (Homo sapiens, HT-29), 454 nM.

Take `COc1cc([C@@H]2c3cc4c(cc3[C@@H](OC(=O)C3CC5C=CC3C5)[C@H]3COC(=O)[C@H]23)OCO4)cc(OC)c1OC` (some centres undefined): the IC50 was 1120 nM in the test with SK-MEL-28 (Homo sapiens, SK-MEL-28); 1120 nM with A549 (Homo sapiens, A549); 1120 nM in the test on P388 (Mus musculus, P388); 1120 nM in the test on HT-29 (Homo sapiens, HT-29).

In the case of `COc1cc([C@@H]2c3cc4c(cc3[C@@H](OC(=O)c3ccccc3)[C@H]3COC(=O)[C@H]23)OCO4)cc(OC)c1OC`, the IC50 in the test with SK-MEL-28 (Homo sapiens, SK-MEL-28) stood at 48 nM; in the test on A549 (Homo sapiens, A549), 48 nM; with P388 (Mus musculus, P388), 24 nM; in the test on HT-29 (Homo sapiens, HT-29), 48 nM.

Turning to `C=CC(=O)O[C@H]1c2cc3c(cc2[C@@H](c2cc(OC)c(OC)c(OC)c2)[C@@H]2C(=O)OC[C@@H]21)OCO3`, the IC50 in the test on SK-MEL-28 (Homo sapiens, SK-MEL-28) was 53 nM; in the test on A549 (Homo sapiens, A549), 53 nM; with P388 (Mus musculus, P388) it was 55 nM; with HT-29 (Homo sapiens, HT-29) it was 55 nM.

As to `COc1cc([C@@H]2c3cc4c(cc3[C@H](OC(=O)C3CC5C=CC3C5)[C@H]3COC(=O)[C@H]23)OCO4)cc(OC)c1OC` (some centres undefined), the IC50 in the test with SK-MEL-28 (sk-mel-28), in the test with A549 (a549), in the test on P388 (p388) and in the test with HT-29 (ht-29) was 468 nM throughout.

`COc1cc([C@@H]2c3cc4c(cc3[C@H](OC(=O)C3CC5C=CC3C5)[C@H]3COC(=O)[C@@H]23)OCO4)cc(OC)c1OC` (some centres undefined): the IC50 in the test with SK-MEL-28 (Homo sapiens, SK-MEL-28) was determined as 19 nM; in the test with A549 (Homo sapiens, A549), 19 nM; with P388 (Mus musculus, P388) it was 19 nM; in the test on HT-29 (Homo sapiens, HT-29), 19 nM.

With `COc1cc([C@@H]2c3cc4c(cc3[C@@H](O[C@@H]3O[C@@H]5CO[C@@H](C)O[C@H]5[C@H](O)[C@H]3O)[C@H]3COC(=O)[C@H]23)OCO4)cc(OC)c1O` [ETOPOSIDE], the IC50 in the test with SK-MEL-28 (Homo sapiens, SK-MEL-28) worked out at 850 nM; in the test with P388 (Mus musculus, P388) it was 170 nM; with HT-29 (Homo sapiens, HT-29), 1700 nM.

In the case of `C=CC(=O)O[C@@H]1c2cc3c(cc2[C@@H](c2cc(OC)c(OC)c(OC)c2)[C@H]2C(=O)OC[C@@H]21)OCO3`, the IC50 worked out at 213 nM with SK-MEL-28 (Homo sapiens, SK-MEL-28); 213 nM in the test on A549 (Homo sapiens, A549); 213 nM in the test with P388 (Mus musculus, P388); 213 nM with HT-29 (Homo sapiens, HT-29).

Take `COc1cc([C@@H]2c3cc4c(cc3[C@@H](O)[C@H]3COC(=O)[C@@H]23)OCO4)cc(OC)c1OC`: the IC50 with A549 (Homo sapiens, A549) was 12 nM; in the test with P388 (Mus musculus, P388) it was 12 nM; with HT-29 (Homo sapiens, HT-29) it was 24 nM.

As to `COc1cc([C@@H]2c3cc4c(cc3C(OC(=O)C3CC5C=CC3C5)[C@H]3COC(=O)C23)OCO4)cc(OC)c1OC` (single isomer, unassigned), the IC50 was 4 nM in the test on SK-MEL-28 (sk-mel-28), 4 nM in the test on A549 (a549), 5 nM with P388 (p388) and 4 nM in the test with HT-29 (ht-29).

For `COc1cc([C@@H]2c3cc4c(cc3[C@@H](OC(=O)/C=C/c3ccccc3)[C@H]3COC(=O)[C@H]23)OCO4)cc(OC)c1OC`, the IC50 in the test on SK-MEL-28 (Homo sapiens, SK-MEL-28) was found to be 184 nM; in the test with A549 (Homo sapiens, A549) it was 184 nM; with P388 (Mus musculus, P388), 184 nM; in the test on HT-29 (Homo sapiens, HT-29), 184 nM.

Turning to `CCCCCCC(=O)O[C@@H]1c2cc3c(cc2[C@@H](c2cc(OC)c(OC)c(OC)c2)[C@H]2C(=O)OC[C@@H]21)OCO3`, the IC50 in the test on SK-MEL-28 (Homo sapiens, SK-MEL-28) came to 190 nM; in the test on A549 (Homo sapiens, A549), 190 nM; with P388 (Mus musculus, P388), 190 nM; in the test on HT-29 (Homo sapiens, HT-29), 190 nM.

Consider `COc1cc([C@@H]2c3cc4c(cc3[C@H](OC(=O)/C=C/c3ccccc3)[C@H]3COC(=O)[C@H]23)OCO4)cc(OC)c1OC`, for which the IC50 was 9180 nM with SK-MEL-28 (Homo sapiens, SK-MEL-28); 9180 nM in the test with A549 (Homo sapiens, A549); 4590 nM in the test on P388 (Mus musculus, P388); 9180 nM in the test with HT-29 (Homo sapiens, HT-29).

On to `C=CC(=O)O[C@H]1c2cc3c(cc2[C@@H](c2cc(OC)c(OC)c(OC)c2)[C@H]2C(=O)OC[C@@H]21)OCO3`, for which the IC50 with SK-MEL-28 (Homo sapiens, SK-MEL-28) amounted to 213 nM; in the test with A549 (Homo sapiens, A549), 213 nM; with P388 (Mus musculus, P388) it was 213 nM; in the test with HT-29 (Homo sapiens, HT-29) it was 213 nM.

As for `COc1cc([C@@H]2c3cc4c(cc3[C@@H](OC(=O)Cc3ccccc3)[C@H]3COC(=O)[C@H]23)OCO4)cc(OC)c1OC`, the IC50 was found to be 94 nM in the test with SK-MEL-28 (Homo sapiens, SK-MEL-28); 94 nM in the test with A549 (Homo sapiens, A549); 47 nM in the test on P388 (Mus musculus, P388); 94 nM with HT-29 (Homo sapiens, HT-29).

What is called IC50 is the point on the concentration scale where inhibition reaches its midpoint.

(Values after ChEMBL document CHEMBL1147606, “Synthesis and cytotoxicity of hydrophobic esters of podophyllotoxins” (Bioorg Med Chem Lett, 2004).)
